Assay results reported in ChEMBL document CHEMBL1125391, “Syntheses and thymidylate synthase inhibitory activity of the poly-gamma-glutamyl conjugates of N-[5-[N-(3,4-dihydro-2-methyl-4-oxoquinazolin-6-ylmethyl)-N-methylamino ]-2-thenoyl]-L-glutamic acid (ICI D1694) and other quinazoline antifolates” (J Med Chem, 1992).

Assays:
Thymidylate synthase [1] = target: T1, Thymidylate synthase (Mus musculus, UniProt P07607); test: Inhibition of thymidylate synthase, partially purified from L1210 mouse leukemia cells overexpressing TS; format: cell-free; conditions: read-out: Ki app
T1 sequence (P07607 whole entry): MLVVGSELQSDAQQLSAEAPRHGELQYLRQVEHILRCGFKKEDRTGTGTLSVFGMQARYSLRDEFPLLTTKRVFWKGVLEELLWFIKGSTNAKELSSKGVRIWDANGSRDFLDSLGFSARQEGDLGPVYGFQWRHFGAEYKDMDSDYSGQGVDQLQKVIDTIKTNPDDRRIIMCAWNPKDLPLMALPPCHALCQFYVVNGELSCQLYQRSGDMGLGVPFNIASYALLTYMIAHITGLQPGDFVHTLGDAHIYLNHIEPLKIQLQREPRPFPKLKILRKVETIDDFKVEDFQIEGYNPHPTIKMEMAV
Summary of the method: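 Enzyme partially purified from L1210 mouse leukemia cells that overproduce TS through TS gene amplification. Assayed by the previously described method with (±)-5,10-methylenetetrahydrofolic acid at 200 μM. Apparent Ki was calculated with the Goldstein equation for tight-binding inhibitors.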

[2] = target: Thymidylate synthase (Mus musculus) (UniProt P07607); test: Compound was evaluated for fold increase in Thymidylate synthase (TS) inhibition; format: functional
Sequence of Thymidylate synthase (Mus musculus) (P07607 whole entry, looked up): as the sequence (P07607 whole entry) above

Thymidylate synthase [3] = target: T1, Thymidylate synthase; test: Compound was evaluated for inhibition of thymidylate synthase, partially purified from L1210 mouse leukemia cells that overproduce thymidylate synthase due to amplification of TS gene; conditions: read-out: Ki app

For `C#CCN(Cc1ccc2nc(C)cc(Cl)c2c1)c1ccc(C(=O)N[C@@H](CCC(=O)O)C(=O)O)c(F)c1`, which Ki (Thymidylate synthase [1]) is on record?
The Ki was 63.7 nM.

`Cc1nc2ccc(CN(C)c3ccc(C(=O)N[C@@H](CCC(=O)N[C@@H](CCC(=O)O)C(=O)O)C(=O)O)s3)cc2c(=O)[nH]1` was tested. Which Ki (Thymidylate synthase [1]) did it give?
The Ki was 24 nM.

Which Ki (Thymidylate synthase [1]) does the source give for `Cc1nc2ccc(CN(C)c3ccc(C(=O)N[C@@H](CCC(=O)N[C@@H](CCC(=O)N[C@@H](CCC(=O)O)C(=O)O)C(=O)O)C(=O)O)s3)cc2c(=O)[nH]1` here?
The Ki was 7.52 nM.

With `Cc1nc(O)c2cc(CN(C)c3ccc(C(=O)N[C@@H](CCC(=O)N[C@@H](CCC(=O)N[C@@H](CCC(=O)N[C@@H](CCC(=O)O)C(=O)O)C(=O)O)C(=O)O)C(=O)O)s3)ccc2n1` as the compound, how does the Fold increase [2] read?
Its Fold increase is 89.

What about the Ki (Thymidylate synthase [1]) of the same compound?
Its Ki is 4.69 nM.

With `C#CCN(Cc1ccc2nc(C)[nH]c(=O)c2c1)c1ccc(C(=O)N[C@@H](CCC(=O)O)C(=O)O)c(F)c1` as the compound, how does the Ki (Thymidylate synthase [1]) read?
The Ki was 10.4 nM.

Which Ki (Thymidylate synthase [1]) does the source give for `Cc1nc2ccc(CN(C)c3ccc(C(=O)N[C@@H](CCC(=O)N[C@@H](CCC(=O)N[C@@H](CCC(=O)N[C@@H](CCC(=O)N[C@@H](CCC(=O)O)C(=O)O)C(=O)O)C(=O)O)C(=O)O)C(=O)O)s3)cc2c(=O)[nH]1` here?
Its Ki is 3.79 nM.

How did the Ki (Thymidylate synthase [1]) turn out when `Cc1nc2ccc(CN(C)c3ccc(C(=O)N[C@@H](CCC(=O)N[C@@H](CCC(=O)N[C@@H](CCC(=O)N[C@@H](CCC(=O)N[C@@H](CCC(=O)N[C@@H](CCC(=O)O)C(=O)O)C(=O)O)C(=O)O)C(=O)O)C(=O)O)C(=O)O)s3)cc2c(=O)[nH]1` was run?
The Ki was 3.7 nM.

With `Cc1nc(O)c2cc(CN(C)c3ccc(C(=O)N[C@@H](CCC(=O)N[C@@H](CCC(=O)O)C(=O)O)C(=O)O)s3)ccc2n1` as the compound, how does the Fold increase [2] read?
Its Fold increase is 17.

How did the Fold increase [2] turn out when `Cc1nc(O)c2cc(CN(C)c3ccc(C(=O)N[C@@H](CCC(=O)N[C@@H](CCC(=O)N[C@@H](CCC(=O)N[C@@H](CCC(=O)N[C@@H](CCC(=O)N[C@@H](CCC(=O)O)C(=O)O)C(=O)O)C(=O)O)C(=O)O)C(=O)O)C(=O)O)s3)ccc2n1` was run?
Its Fold increase is 112.

What does the source list for `C#CCN(Cc1ccc2nc(C)cc(Cl)c2c1)c1ccc(C(=O)N[C@@H](CCC(=O)N[C@@H](CCC(=O)N[C@@H](CCC(=O)O)C(=O)O)C(=O)O)C(=O)O)c(F)c1`?
Fold increase [2]: 64; Ki (Thymidylate synthase [1]): 1 nM

`Cc1nc(O)c2cc(CN(C)c3ccc(C(=O)N[C@@H](CCC(=O)N[C@@H](CCC(=O)N[C@@H](CCC(=O)O)C(=O)O)C(=O)O)C(=O)O)s3)ccc2n1` was tested. Which Fold increase [2] did it give?
Its Fold increase is 56.

For `Cc1nc2ccc(CN(C)c3ccc(C(=O)N[C@@H](CCC(=O)O)C(=O)O)s3)cc2c(=O)[nH]1` [RALTITREXED], which Ki (Thymidylate synthase [3]) is on record?
Its Ki is 418 nM.

How did the Fold increase [2] turn out when `C#CCN(Cc1ccc2nc(C)nc(O)c2c1)c1ccc(C(=O)N[C@@H](CCC(=O)N[C@@H](CCC(=O)O)C(=O)O)C(=O)O)c(F)c1` was run?
Its Fold increase is 18.

And the Ki (Thymidylate synthase [1])?
Its Ki is 0.59 nM.

With `Cc1nc(O)c2cc(CN(C)c3ccc(C(=O)N[C@@H](CCC(=O)N[C@@H](CCC(=O)N[C@@H](CCC(=O)N[C@@H](CCC(=O)N[C@@H](CCC(=O)O)C(=O)O)C(=O)O)C(=O)O)C(=O)O)C(=O)O)s3)ccc2n1` as the compound, how does the Fold increase [2] read?
Its Fold increase is 110.
